Assay results reported in PubChem BioAssay AID2465 (Broad Institute, 2010).
Screen size: about 24,000 compounds; fewer than 10 were called active. Rule as the data show it: active = caspase activation above about 5.9%; inconclusive = no clear call, values can overlap the other calls; inactive = below about 2.2%. A selection follows.

Test: Bcl2-A1 antagonists releasing BIM, apoptosis – cell-based, luminescence, HTS, two replicates, primary screen (AID 2465)
Conditions: MEF A1-2A-BIM cells, caspase-Glo luminescence, 3 h; active compounds read high; percent of clofoctol response, DMSO zero; concentration not given here
Procedure, shortened: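 system = A1-2A-BIM-expressing MEF cells | quantity = 2500 MEF cells/well | dosing = 50 nL compound per well, pinned | schedule = overnight cell settling, then 3 h compound exposure, 37 °C | signal = luminescence from DEVD-luciferin Caspase-Glo reagent, 1:1 in 50 mM HEPES, 1 h RT | read-out = Caspase-3/7 activation, seen as rise in luminescence signal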

Caspase activation, inactive:
C[C@H]1CN([C@@H](C)CO)C(=O)Cc2cc(NS(=O)(=O)c3ccccc3)ccc2O[C@H]1CN(C)Cc1ccc(C(=O)Nc2ccccc2N)cc1 0.839%, COc1ccc(CN(C)C[C@H]2OCCCC[C@H](C)Oc3ccc(NC(=O)NC4CCCCC4)cc3C(=O)N([C@@H](C)CO)C[C@@H]2C)cc1 2.09%, CN(C)c1ccc(/C=N/NC(=O)c2cccc(C(=O)NO)c2)cc1 -7.51%, C[C@@H]1CN([C@@H](C)CO)C(=O)c2cc(NC(=O)Nc3ccc4c(c3)OCO4)ccc2O[C@@H](C)CCCCO[C@@H]1CN(C)S(=O)(=O)c1cccs1 0.598%, COc1ccc(CN(C)C[C@H]2OCCCC[C@H](C)Oc3ccc(NC(=O)c4ccccc4)cc3C(=O)N([C@@H](C)CO)C[C@@H]2C)cc1 2.67%, O=C(NO)c1cccc(C(=O)N/N=C/c2cc(Br)c(O)c(Br)c2)c1 0.169%, CC(C)NC(=O)N(C)C[C@H]1Oc2ccc(NC(=O)CCCCCC(=O)Nc3ccccc3N)cc2CC(=O)N([C@@H](C)CO)C[C@H]1C 0.899%, Cc1noc(C)c1S(=O)(=O)N(C)C[C@H]1OCc2cn(nn2)CCCC(=O)N([C@H](C)CO)C[C@H]1C -0.756%, C[C@H]1CCCCO[C@@H](CN(C)C(=O)Nc2ccccc2)[C@@H](C)CN([C@@H](C)CO)C(=O)c2cc(NC(=O)Nc3ccc(F)cc3)ccc2O1 -0.917%, Cc1ccc(S(=O)(=O)Nc2ccc3c(c2)C(=O)N([C@H](C)CO)C[C@H](C)[C@@H](CN(C)Cc2ccccc2)OCCCC[C@H](C)O3)cc1 -0.556%, C[C@H](CO)N1C[C@H](C)[C@@H](CN(C)Cc2ccc(C(=O)O)cc2)Oc2ccc(NS(=O)(=O)c3cn(C)cn3)cc2CC1=O -0.273%, C[C@@H]1CCCCO[C@@H](CN(C)C(=O)Nc2cccc3ccccc23)[C@H](C)CN([C@H](C)CO)C(=O)c2cc(NS(C)(=O)=O)ccc2O1 -0.00967%, Cc1noc(C)c1NC(=O)Nc1ccc2c(c1)C(=O)N([C@H](C)CO)C[C@@H](C)[C@@H](CN(C)Cc1ccncc1)OCCCC[C@H](C)O2 -0.749%, C[C@@H]1CN([C@@H](C)CO)C(=O)c2cc(NC(=O)Cc3ccccc3)ccc2O[C@@H]1CN(C)CC1CCCCC1 0.64%, Cc1noc(C)c1NC(=O)Nc1ccc2c(c1)C(=O)N([C@@H](C)CO)C[C@@H](C)[C@H](CN(C)C(=O)NC(C)C)O2 0.213%, C[C@@H]1CN([C@H](C)CO)C(=O)c2cc(NC(=O)CCCCCC(=O)Nc3ccccc3N)ccc2O[C@H]1CN(C)Cc1ccncc1 0.61%, C[C@@H]1CCCCO[C@H](CN(C)CC2CC2)[C@@H](C)CN([C@H](C)CO)C(=O)c2cc(NC(=O)Nc3ccc(F)cc3)ccc2O1 -0.194%, COc1ccc(S(=O)(=O)N(C)C[C@@H]2Oc3c(NC(=O)NC(C)C)cccc3C(=O)N([C@@H](C)CO)C[C@@H]2C)cc1 -0.3%, O=C(CCCCC(=O)N/N=C/c1ccc(-n2ccnc2)cc1)NO 1.09%, C[C@H](CO)N1C[C@H](C)[C@H](CN(C)C(=O)c2ccccc2)OCCCC[C@H](C)Oc2ccc(N(C)C)cc2C1=O -1.45%, CC(C)NC(=O)Nc1ccc2c(c1)C(=O)N([C@H](C)CO)C[C@H](C)[C@@H](CN(C)S(=O)(=O)c1ccc(F)cc1)OCCCC[C@H](C)O2 1.08%, COc1ccc(S(=O)(=O)N(C)C[C@@H]2OCCCC[C@@H](C)Oc3ccc(NC(=O)c4ccccc4)cc3C(=O)N([C@@H](C)CO)C[C@H]2C)cc1 1.47%, C[C@@H]1CCCCO[C@H](CN(C)C(=O)Nc2ccc(C(F)(F)F)cc2)[C@@H](C)CN([C@@H](C)CO)C(=O)c2cc(NS(=O)(=O)c3cccs3)ccc2O1 -0.547%, CCOc1cccc(/C=N/NC(=O)CCCCCC(=O)Nc2ccccc2O)c1OCC -0.952%, C[C@@H]1CN([C@@H](C)CO)C(=O)c2cc(NC(=O)Nc3ccc(C(F)(F)F)cc3)ccc2O[C@@H](C)CCCCO[C@H]1CN(C)C(=O)CCCN(C)C 0.263%, Cc1noc(C)c1NC(=O)N(C)C[C@@H]1Oc2ccc(NS(=O)(=O)c3ccc(F)cc3)cc2CC(=O)N([C@@H](C)CO)C[C@H]1C -0.135%, COc1ccc(S(=O)(=O)Nc2ccc3c(c2)CC(=O)N([C@H](C)CO)C[C@H](C)[C@@H](CN(C)C(=O)NC(C)C)O3)cc1 0.0847%, C[C@H](CO)N1C[C@H](C)[C@@H](CN(C)S(C)(=O)=O)OCCCC[C@H](C)Oc2ccc(NC(=O)Nc3ccc(C(F)(F)F)cc3)cc2C1=O -0.463%, C[C@H]1CCCCO[C@H](CN(C)S(C)(=O)=O)[C@@H](C)CN([C@@H](C)CO)C(=O)c2cc(NC(=O)C3CCCCC3)ccc2O1 -0.127%, C[C@@H]1CN([C@@H](C)CO)C(=O)c2cc(NC(=O)NC3CCCCC3)ccc2O[C@@H](C)CCCCO[C@H]1CN(C)Cc1ccccc1 1.95%, C[C@@H]1CCCCO[C@@H](CN(C)C(=O)Nc2cccc3ccccc23)[C@H](C)CN([C@H](C)CO)C(=O)c2cc(NC(=O)NC3CCCCC3)ccc2O1 -0.528%, COc1ccc(NC(=O)N(C)C[C@H]2OCCCC[C@H](C)Oc3ccc(NC(=O)c4ccncc4)cc3C(=O)N([C@H](C)CO)C[C@@H]2C)cc1 -1.84%, COc1ccc(S(=O)(=O)Nc2cccc3c2O[C@@H](CN(C)C(=O)NC(C)C)[C@H](C)CN([C@@H](C)CO)C3=O)cc1 0.104%, COc1ccc(CN(C)C[C@H]2Oc3ccc(NS(=O)(=O)c4c(C)noc4C)cc3CC(=O)N([C@H](C)CO)C[C@H]2C)cc1 -1.02%, C[C@H]1CCCCO[C@H](CN(C)C(=O)Nc2ccccc2)[C@@H](C)CN([C@@H](C)CO)C(=O)c2cc(NC(=O)c3ccncc3)ccc2O1 0.525%, Cc1ccc(S(=O)(=O)Nc2ccc3c(c2)C(=O)N([C@@H](C)CO)C[C@H](C)[C@@H](CN(C)C(=O)Cc2ccccc2)OCCCC[C@H](C)O3)cc1 -0.949%, C[C@@H]1CN([C@H](C)CO)C(=O)c2cccc(NC(=O)Nc3ccccc3)c2O[C@H]1CN(C)S(C)(=O)=O -0.29%, Cc1ccccc1CN(C)C[C@H]1OCc2cn(nn2)CCCC(=O)N([C@@H](C)CO)C[C@H]1C -0.00464%, C[C@H](CO)N1C[C@H](C)[C@@H](CN(C)S(=O)(=O)c2cccs2)OCCCC[C@H](C)Oc2ccc(NS(=O)(=O)c3ccccc3)cc2C1=O 0.384%, C[C@@H]1CCCCO[C@H](CN(C)Cc2ccccc2)[C@H](C)CN([C@@H](C)CO)C(=O)c2cc(NC(=O)Nc3cccc4ccccc34)ccc2O1 -0.203%, O=C(CCCCCC(=O)Nc1ccccc1O)N/N=C/c1ccc(Br)o1 0.454%, C[C@H](CO)N1C[C@H](C)[C@H](CN(C)Cc2ccc(C(=O)O)cc2)OCc2cn(nn2)CCCC1=O 0.235%, C[C@@H]1CN([C@@H](C)CO)C(=O)c2cc(NC(=O)Nc3ccccc3)ccc2O[C@@H]1CN(C)Cc1ccccc1 -0.201%, CC(C)NC(=O)N(C)C[C@H]1OCCCC[C@H](C)Oc2ccc(NS(=O)(=O)c3cccs3)cc2C(=O)N([C@H](C)CO)C[C@@H]1C 1.03%, COc1ccc(NC(=O)N(C)C[C@@H]2Oc3ccc(NS(=O)(=O)c4ccc(OC)cc4)cc3CC(=O)N([C@H](C)CO)C[C@H]2C)cc1 0.4%, COc1ccc(S(=O)(=O)Nc2cccc3c2O[C@@H](CN(C)C(=O)Nc2cccc4ccccc24)[C@H](C)CN([C@@H](C)CO)C3=O)cc1 -1.43%, C[C@H](O)[C@H](O)[C@@H](O)[C@@H](O)/C=N/NC(=O)CCCCCC(=O)Nc1ccccc1O 0.323%, C[C@@H]1CN([C@@H](C)CO)C(=O)c2cc(NC(=O)Cc3ccccc3)ccc2O[C@@H](C)CCCCO[C@H]1CN(C)C(=O)Cc1ccccc1 1.05%, Cc1noc(C)c1S(=O)(=O)N(C)C[C@@H]1OCCCC[C@H](C)Oc2ccc(NC(=O)Nc3ccc4c(c3)OCO4)cc2C(=O)N([C@H](C)CO)C[C@@H]1C -0.0337%, O=C(CCCCCCC(=O)Nc1ccccc1O)N/N=C/c1ccc(Oc2ccccc2)cc1 0.474%, O=C(NO)c1ccc(C(=O)N/N=C/c2ccc(Br)cc2)cc1 -0.637%, CC(C)NC(=O)Nc1ccc2c(c1)C(=O)N([C@@H](C)CO)C[C@H](C)[C@H](CN(C)C(=O)NC1CCCCC1)OCCCC[C@@H](C)O2 0.925%, C[C@@H]1CN([C@H](C)CO)C(=O)c2cc(NC(=O)c3ccncc3)ccc2O[C@@H](C)CCCCO[C@@H]1CN(C)CC1CC1 -1.05%, C[C@H]1CCCCO[C@H](CN(C)CC2CC2)[C@@H](C)CN([C@@H](C)CO)C(=O)c2cc(NC(=O)CCC(F)(F)F)ccc2O1 -0.204%, C[C@@H]1CCCCO[C@@H](CN(C)S(=O)(=O)c2cccs2)[C@@H](C)CN([C@@H](C)CO)C(=O)c2cc(NS(=O)(=O)c3ccc(F)cc3)ccc2O1 0.628%
